The text below walks through data of ChEMBL document CHEMBL1144856, “Design, synthesis, and biological evaluation of 1-(4-sulfamylphenyl)-3-trifluoromethyl-5-indolyl pyrazolines as cyclooxygenase-2 (COX-2) and lipoxygenase (LOX) inhibitors” (Bioorg Med Chem, 2008).

Usually inhibition stands for the change of the read-out against control, counted positive when it falls. Usually IC50 stands for the concentration that inhibits the measured activity by half.

Assay [1] deals with T1, Polyunsaturated fatty acid lipoxygenase ALOX12 (Homo sapiens) (UniProt P18054).
T1 sequence (whole entry): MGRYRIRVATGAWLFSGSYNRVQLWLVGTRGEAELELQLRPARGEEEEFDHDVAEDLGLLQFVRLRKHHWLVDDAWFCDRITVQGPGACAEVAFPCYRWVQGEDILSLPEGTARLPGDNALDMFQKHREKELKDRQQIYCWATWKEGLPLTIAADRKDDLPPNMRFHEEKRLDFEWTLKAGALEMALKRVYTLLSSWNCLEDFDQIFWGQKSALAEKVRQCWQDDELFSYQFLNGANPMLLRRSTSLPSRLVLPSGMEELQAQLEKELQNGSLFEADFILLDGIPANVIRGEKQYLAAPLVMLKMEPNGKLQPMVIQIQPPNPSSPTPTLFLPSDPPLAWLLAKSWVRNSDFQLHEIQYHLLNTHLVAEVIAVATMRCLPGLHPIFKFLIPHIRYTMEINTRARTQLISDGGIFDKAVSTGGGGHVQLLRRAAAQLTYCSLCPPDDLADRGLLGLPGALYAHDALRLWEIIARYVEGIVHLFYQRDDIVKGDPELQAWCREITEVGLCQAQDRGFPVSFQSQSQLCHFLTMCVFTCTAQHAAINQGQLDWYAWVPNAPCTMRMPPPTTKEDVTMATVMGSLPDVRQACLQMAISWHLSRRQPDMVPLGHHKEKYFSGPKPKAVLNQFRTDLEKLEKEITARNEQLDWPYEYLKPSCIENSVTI
Briefly: Inhibition of LOX12 from human platelets at 10 uM by enzyme immuno assay. The method, boiled down: (§1)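 Run by a contract lab. Enzyme sources: human PBML cells (LOX-5), human platelets (LOX-12), rabbit reticulocytes (LOX-15). Substrates: endogenous arachidonic acid (LOX-5), added arachidonic acid (LOX-12), linoleic acid (LOX-15). Inhibition read as LTB4 (LOX-5), 12-HETE (LOX-12) or 15-HETE (LOX-15), quantified by EIA and spectrophotometrically.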

The species entered for a further assay is Ovis aries. Nature of the assay: Selectivity ratio of IC50 for ovine COX1 to IC50 for ovine COX2. The procedure, abridged: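 Purified hematin-reconstituted ovine COX-1 and COX-2 (six units each) in Tris–HCl 0.1 M pH 8.0, 5 mM EDTA, 2 mM phenol. Enzymes were preincubated 1 h at room temperature with inhibitor in DMSO, then given arachidonic acid for 2 min at 37 °C. PGF2α from SnCl2 reduction of PGH2 was read by EIA. IC50s are means of duplicates; ratio is COX-1 IC50/COX-2 IC50.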

Assay [2] deals with T2, Polyunsaturated fatty acid lipoxygenase ALOX15 (Oryctolagus cuniculus) (UniProt P12530).
T2 sequence (whole entry): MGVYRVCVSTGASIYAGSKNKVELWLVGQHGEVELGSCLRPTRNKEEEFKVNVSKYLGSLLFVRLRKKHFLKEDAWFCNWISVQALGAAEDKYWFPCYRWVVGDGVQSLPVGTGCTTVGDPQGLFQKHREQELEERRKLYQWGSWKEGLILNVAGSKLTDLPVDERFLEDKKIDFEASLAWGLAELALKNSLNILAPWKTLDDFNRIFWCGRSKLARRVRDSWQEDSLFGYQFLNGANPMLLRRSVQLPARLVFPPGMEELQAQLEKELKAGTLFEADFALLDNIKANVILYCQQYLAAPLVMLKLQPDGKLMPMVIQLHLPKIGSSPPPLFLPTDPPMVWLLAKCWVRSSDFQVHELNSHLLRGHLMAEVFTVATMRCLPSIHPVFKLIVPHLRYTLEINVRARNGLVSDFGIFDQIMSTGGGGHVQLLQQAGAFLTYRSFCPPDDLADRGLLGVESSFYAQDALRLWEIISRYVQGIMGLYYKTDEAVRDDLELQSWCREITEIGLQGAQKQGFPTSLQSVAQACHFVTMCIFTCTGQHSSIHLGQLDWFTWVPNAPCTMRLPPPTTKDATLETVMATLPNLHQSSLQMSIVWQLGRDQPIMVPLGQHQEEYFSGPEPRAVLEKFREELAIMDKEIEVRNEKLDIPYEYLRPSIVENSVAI
Briefly: Inhibition of LOX15 from rabbit reticulocytes at 10 uM by enzyme immuno assay. The procedure, abridged:
as §1

Assay [3] deals with T3, Polyunsaturated fatty acid 5-lipoxygenase (Homo sapiens) (UniProt P09917).
T3 sequence (whole entry): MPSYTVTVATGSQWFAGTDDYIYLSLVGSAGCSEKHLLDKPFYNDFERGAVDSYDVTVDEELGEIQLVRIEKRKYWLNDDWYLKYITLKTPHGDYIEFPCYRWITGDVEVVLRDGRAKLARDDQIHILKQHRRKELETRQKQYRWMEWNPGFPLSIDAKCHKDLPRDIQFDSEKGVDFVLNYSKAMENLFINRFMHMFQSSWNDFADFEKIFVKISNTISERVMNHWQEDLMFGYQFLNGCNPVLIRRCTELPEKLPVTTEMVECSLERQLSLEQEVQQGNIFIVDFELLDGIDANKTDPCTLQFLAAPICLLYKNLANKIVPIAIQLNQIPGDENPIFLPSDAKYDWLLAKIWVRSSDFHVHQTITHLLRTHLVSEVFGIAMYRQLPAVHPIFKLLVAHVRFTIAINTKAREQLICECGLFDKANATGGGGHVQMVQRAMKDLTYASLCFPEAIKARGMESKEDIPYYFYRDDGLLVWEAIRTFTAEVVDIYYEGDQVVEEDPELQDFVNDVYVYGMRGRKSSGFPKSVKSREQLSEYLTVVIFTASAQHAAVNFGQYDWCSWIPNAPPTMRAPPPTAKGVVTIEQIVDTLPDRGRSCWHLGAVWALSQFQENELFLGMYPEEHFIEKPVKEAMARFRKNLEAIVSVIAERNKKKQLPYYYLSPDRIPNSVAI
Briefly: Inhibition of LOX5 from human PBML cells at 10 uM by enzyme immuno assay. It counts as cell-based. The method, boiled down: as §1

For assay [4], the target named is T4, Prostaglandin G/H synthase 1 (Ovis aries, UniProt P05979).
T4 sequence (P05979 whole entry): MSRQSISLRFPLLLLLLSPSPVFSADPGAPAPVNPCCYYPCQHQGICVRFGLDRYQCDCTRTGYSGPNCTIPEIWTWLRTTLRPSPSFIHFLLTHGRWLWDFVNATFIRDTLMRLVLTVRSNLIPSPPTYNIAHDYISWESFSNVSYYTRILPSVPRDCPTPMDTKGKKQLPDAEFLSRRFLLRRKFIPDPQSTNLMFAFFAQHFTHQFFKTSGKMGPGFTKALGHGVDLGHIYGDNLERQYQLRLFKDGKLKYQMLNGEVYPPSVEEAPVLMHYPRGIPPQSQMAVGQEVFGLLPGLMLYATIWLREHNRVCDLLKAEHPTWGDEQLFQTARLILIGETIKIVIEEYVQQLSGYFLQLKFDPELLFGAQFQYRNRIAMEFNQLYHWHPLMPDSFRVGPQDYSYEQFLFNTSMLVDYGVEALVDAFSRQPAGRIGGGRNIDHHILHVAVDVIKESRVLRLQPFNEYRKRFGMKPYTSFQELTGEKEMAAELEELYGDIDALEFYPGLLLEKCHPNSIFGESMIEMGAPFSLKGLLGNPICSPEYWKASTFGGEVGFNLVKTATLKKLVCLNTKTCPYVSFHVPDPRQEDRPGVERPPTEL
Nature of the assay: Inhibition of ovine COX1 by enzyme immuno assay. The method, boiled down:
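Hematin-reconstituted purified ovine COX-1 (six units) in 0.1 M Tris-HCl pH 8.0 with 5 mM EDTA and 2 mM phenol. Pre-incubated 1 h at room temperature with inhibitor in DMSO, then arachidonic acid added for 2 min at 37 °C. PGH2 was reduced with stannous chloride and PGF2α measured by EIA. Run in duplicate; IC50 is the mean of the duplicates.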

For the molecule `NS(=O)(=O)c1ccc(N2N=C(C(F)(F)F)CC2c2c[nH]c3cc(Cl)ccc23)cc1` (stereo not drawn), the inhibition was -2% in assay [1], 36% in assay [2] and 51% in assay [3]. Also, the Ratio IC50 in the assay filed under Ovis aries is 0. Besides, the 50% inhibitory concentration (IC50) in assay [4] is > 100 µM.

For `NS(=O)(=O)c1ccc(N2N=C(C(F)(F)F)CC2c2c[nH]c3c(Cl)cccc23)cc1` (stereo in doubt; 5f), the results for the inhibition in assay [1], in assay [2] and in assay [3] were 3%, 36% and 94%, respectively. In addition, in the assay listed under Ovis aries, the Ratio IC50 is > 26.

As to `NS(=O)(=O)c1ccc(N2N=C(C(F)(F)F)CC2c2c[nH]c3ccccc23)cc1` (stereo in doubt; 5a), the inhibition in assay [1] was determined as 5%; in assay [2] it was 31%; in assay [3], 41%. Further, the Ratio IC50 in the assay filed under Ovis aries was > 72.
